# Activity calls are given as the source filed them. No cut-off for these calls is given here.
# What was measured:
# [1] = tested on: MCF7; experiment: Antiproliferative activity against human MCF7 cells after 48 hrs by MTT assay; type: functional; conditions: MCF7, 48 h
# Summary of the method: (§1)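 Cells were seeded at 2 × 10^4 cells/mL, allowed to adhere 24 h, then exposed 48 h to a concentration series, with DMSO as control. MTT was added for 2 h at 37 °C, formazan dissolved in DMSO and OD read at 490 nm. GI50 is the concentration giving 50% viability loss versus DMSO; 8 replicates, at least two independent experiments, ± SD.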
# [2] = tested on: HeLa; experiment: Antiproliferative activity against human HeLa cells after 48 hrs by MTT assay; type: functional; summary of the method: as §1
# [3] = tested on: HeLa; experiment: Antimitotic activity in human HeLa cells assessed as visible deffect in microtubule organization at 5 nM after 3 hrs by inverted microscopic analysis; type: functional, cell-based
# Summary of the method: (§2)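 HeLa cells in DMEM with 10% fetal calf serum, pyruvate, bicarbonate and PSF were treated 3 h with compound solubilized in DMSO and prediluted in medium, or with 0.1% DMSO carrier. Cells were fixed in methanol at −20°C and blocked 1 h in PBS-5% BSA. They were stained overnight at 4°C for tubulin, Hec1 and Hoechst 33342, then imaged by epifluorescence with structured illumination.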
# [4] = tested on: HeLa; experiment: Antimitotic activity in human HeLa cells assessed as disruption of interphase microtubule organization at 5 nM after 3 hrs by inverted microscopic analysis; type: functional, cell-based
# Summary of the method: (§3)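 HeLa cells in DMEM with 10% fetal calf serum, pyruvate, bicarbonate and PSF were exposed for 3 h to compound diluted from DMSO stock into medium, carrier 0.1% DMSO. Cells were fixed in methanol at −20 °C, blocked 1 h in PBS with 5% BSA, then stained overnight at 4 °C with anti-tubulin, anti-Hec1 and Hoechst 33342. Imaged by epifluorescence microscopy with structured illumination.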
# [5] = species on record: Bos taurus; experiment: Inhibition of purified bovine tubulin polymerization assessed as microtubule destabilization at 25 uM after 20 mins by fluorescence spectrophotometric analysis
# Summary of the method: (§4)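 Purified bovine tubulin was incubated at 37 °C in buffer with 10% glycerol and 1 mM GTP, each agent in a separate run, against a 0.05% DMSO control. Polymerization was followed by fluorescence spectrophotometry for 20 min, reading every 15 s.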
# [6] = tested on: Jurkat; experiment: Induction of apoptosis in human Jurkat cells assessed as cleavage of caspase 3 substrate DEVD-p-nitroanaline 2 hrs by spectrophotometric analysis; type: functional, cell-based
# Summary of the method: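 Jurkat cells (RPMI-1640, 10% FBS) were treated at 0.1, 0.5 and 1 μM alongside DMSO control. Lysates from 1 × 10^6 cells were normalized by BCA protein assay, then incubated with DEVD-pNA substrate for 2 h at 37 °C. Read at 405 nm and expressed relative to DMSO set as one. Quadruplicates, repeated at least twice.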
# [7] = tested on: HeLa; experiment: Antimitotic activity in human HeLa cells assessed as disruption of mitotic microtubule organization at 5 nM after 3 hrs by inverted microscopic analysis; type: functional, cell-based; summary of the method: as §3
# [8] = tested on: Jurkat; experiment: Induction of apoptosis in human Jurkat cells at 5 to 8 nM after 48 hrs by annexinV-propidium iodide staining based FITC analysis; type: functional, cell-based
# Summary of the method: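 Jurkat cells plated at 2 × 10^5 cells/mL were exposed for 48 h across a concentration range. They were pelleted, resuspended in HHB containing CaCl2, propidium iodide and Annexin-V-FITC, and labelled 20 min at 37 °C. Annexin-V-positive cells were scored by flow cytometry as % apoptotic. Triplicates, repeated at least twice, ± SD.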
# [9] = tested on: HeLa; experiment: Antimitotic activity in human HeLa cells assessed as nucleated microtubule at 10 uM after 3 hrs by inverted microscopic analysis; type: functional, cell-based; summary of the method: as §3
# [10] = tested on: HeLa; experiment: Antimitotic activity in human HeLa cells assessed as visible deffect in mitotic spindle formation at 10 uM after 3 hrs by inverted microscopic analysis; type: functional, cell-based; summary of the method: as §2
# [11] = tested on: HeLa; experiment: Antimitotic activity in human HeLa cells assessed as disruption of interphase microtubule organization at 10 uM after 3 hrs by inverted microscopic analysis; type: functional, cell-based; summary of the method: as §2
# [12] = species on record: Bos taurus; experiment: Inhibition of purified bovine tubulin polymerization assessed as microtubule destabilization at 3 uM after 20 mins by fluorescence spectrophotometric analysis relative to control; summary of the method: as §4
SMILES,GI50 [1],GI50 [2],other results
COc1cc(C2C3=C(COC3=O)Nc3c2ccc2ccc(O)cc32)cc(OC)c1OC (racemic),0.003 µM,0.002 µM,
O=C1OCC2=C1C(c1cc(Br)cs1)c1ccc3ccccc3c1N2 (racemic),0.003 µM,0.003 µM,
Nc1cc2c(c3ccccc13)NC1=C(C(=O)OC1)C2c1cc(Br)cc(Br)c1 (racemic),0.016 µM,0.021 µM,
O=C1OCC2=C1C(c1cc(Br)ccc1O)c1cn[nH]c1N2 (racemic),0.025 µM,0.05 µM,
COc1cc(Br)cc(C2C3=C(COC3=O)Nc3c2ccc2ccccc32)c1O (racemic),0.003 µM,0.003 µM,
O=C1OCC2=C1C(c1cc(Br)cc(Br)c1O)c1ccc3ccc(O)cc3c1N2 (racemic),0.003 µM,0.007 µM,
COc1cccc(C2C3=C(COC3=O)Nc3[nH]ncc32)c1O (racemic),0.5 µM,2 µM,
COc1cc(C2C3=C(COC3=O)Nc3cc4c(cc32)CCCC4)cc(OC)c1OC (racemic),0.019 µM,0.018 µM,
O=C1OCC2=C1C(c1cc(Br)cc(Br)c1)c1c([nH][nH]c1=O)N2 (racemic),> 10 µM,> 10 µM,
COc1cc(C2C3=C(COC3=O)Nc3[nH]ncc32)cc(Br)c1OC (racemic),0.25 µM,0.75 µM,
Cc1n[nH]c2c1C(c1cc(Br)cc(Br)c1)C1=C(COC1=O)N2 (racemic),0.075 µM,0.075 µM,
O=C1OCC2=C1C(c1cc(Br)cc(Br)c1)c1c(ccc3ccccc13)N2 (racemic),0.201 µM,0.42 µM,
COc1cc(C2C3=C(COC3=O)Nc3c2ccc2ccccc32)cc(OC)c1OC (racemic),0.003 µM,0.003 µM,
O=C1OCC2=C1C(c1cncc(Br)c1)c1cn[nH]c1N2 (racemic),0.015 µM,0.075 µM,
O=C1OCC2=C1C(c1cc(Br)cc(Br)c1)c1ccc3ccccc3c1N2 (racemic),0.014 µM,0.016 µM,
COc1cc(C2C3=C(COC3=O)Nc3[nH]nc(C)c32)cc(OC)c1OC (racemic),5 µM,5 µM,
O=C1OCC2=C1C(c1cc(Br)cc(Br)c1)c1cc3c(cc1N2)CCCC3 (racemic),0.07 µM,0.1 µM,
COc1cc(C2C3=C(COC3=O)Nc3c2ccc2c(O)cccc32)cc(OC)c1OC (racemic),0.003 µM,0.003 µM,
O=C1OCC2=C1[C@@H](c1cc(Br)cc(Br)c1)c1ccc3ccccc3c1N2,14 µM,19 µM,
COc1cc(C2C3=C(COC3=O)Nc3[nH]ncc32)cc(OC)c1OC (racemic),0.25 µM,3 µM,
O=C1OCC2=C1C(c1cc(Br)cc(Br)c1)c1ccc3ccc(O)cc3c1N2 (racemic),0.003 µM,0.006 µM,
COc1cc(C2C3=C(COC3=O)Nc3c2ccc2ccccc32)cc(Br)c1OC (racemic),0.003 µM,0.003 µM,
O=C1OCC2=C1C(c1cc(Br)ccc1O)c1ccc3ccc(O)cc3c1N2 (racemic),0.003 µM,0.003 µM,
COc1cc(C2C3=C(COC3=O)Nc3ccc4ccccc4c32)cc(OC)c1OC (racemic),0.121 µM,0.54 µM,
O=C1OCC2=C1C(c1cc(Br)cc(Br)c1O)c1ccc3ccccc3c1N2 (racemic),0.021 µM,0.018 µM,
O=C1OCC2=C1C(c1cc(Br)cs1)c1cn[nH]c1N2 (racemic),0.74 µM,1.15 µM,

SMILES,GI50 [1],GI50 [2],other results
O=C1OCC2=C1C(c1cncc(Br)c1)c1ccc3ccc(O)cc3c1N2 (racemic),0.003 µM,0.003 µM,
COc1cc(C2C3=C(COC3=O)Nc3[nH][nH]c(=O)c32)cc(OC)c1OC (racemic),> 10 µM,> 10 µM,
COc1cc2c(c(OC)c1OC)-c1ccc(OC)c(=O)cc1[C@@H](NC(C)=O)CC2,,,Activity [3]: inactive
O=C1OCC2=C1C(c1cc(Br)cc(Br)c1O)c1cn[nH]c1N2 (racemic),0.01 µM,0.02 µM,Activity [4]: Active; inhibition [5]: Active; Activity [6]: Active; Activity [7]: Active; Activity [8]: Active; Activity [9]: Active
Cc1n[nH]c2c1C(c1cncc(Br)c1)C1=C(COC1=O)N2 (racemic),0.8 µM,3 µM,
O=C1OCC2=C1C(c1cc(Br)cc(Br)c1)c1ccc3[nH]ccc3c1N2 (racemic),0.021 µM,0.114 µM,
COc1cc(C2C3=C(COC3=O)Nc3[nH]nc(C)c32)cc(Br)c1OC (racemic),1 µM,0.75 µM,
O=C1OCC2=C1C(c1cccc(Br)c1)c1cn[nH]c1N2 (racemic),0.1 µM,0.075 µM,
CSc1nc(N)c2c(n1)NC1=C(C(=O)OC1)C2c1cc(Br)cc(Br)c1 (racemic),1.02 µM,0.561 µM,
COc1cc(Br)cc(C2C3=C(COC3=O)Nc3c2ccc2ccc(O)cc32)c1O (racemic),0.003 µM,0.006 µM,
COc1cc(Br)cc(C2C3=C(COC3=O)Nc3[nH]ncc32)c1O (racemic),0.03 µM,0.025 µM,
COc1cc(C2C3=C(COC3=O)Nc3c2ccc2ccc(O)cc32)cc(Br)c1OC (racemic),0.003 µM,0.002 µM,
COc1cc(Br)cc(C2C3=C(COC3=O)Nc3[nH]nc(C)c32)c1O (racemic),0.1 µM,0.035 µM,
O=C1OCC2=C1C(c1cc(Br)ccc1O)c1ccc3ccccc3c1N2 (racemic),0.003 µM,0.003 µM,
COc1cc(C2C3=C(COC3=O)Nc3c2ccc2[nH]ccc32)cc(OC)c1OC (racemic),0.022 µM,0.019 µM,
O=C1OCC2=C1C(c1cc(Br)cs1)c1ccc3ccc(O)cc3c1N2 (racemic),0.003 µM,0.003 µM,
COc1cc([C@@H]2c3cc4c(cc3[C@H](O)[C@H]3COC(=O)[C@H]23)OCO4)cc(OC)c1OC [PODOFILOX],0.01 µM,0.02 µM,Activity [10]: Active; inhibition [5]: Active; Activity [6]: Active; Activity [11]: inactive
Cc1n[nH]c2c1C(c1cccc(Br)c1)C1=C(COC1=O)N2 (racemic),4 µM,3 µM,
O=C1OCC2=C1C(c1cc(Br)cc(Br)c1)c1ccc3c(O)cccc3c1N2 (racemic),0.023 µM,0.021 µM,
COc1cc(C2C3=C(COC3=O)Nc3nc(SC)nc(N)c32)cc(OC)c1OC (racemic),0.17 µM,0.125 µM,
O=C1OCC2=C1C(c1cncc(Br)c1)c1ccc3ccccc3c1N2 (racemic),0.013 µM,0.007 µM,
O=C1OCC2=C1C(c1cc(Br)cc(Br)c1)c1cn[nH]c1N2 (racemic),0.025 µM,0.025 µM,inhibition [5]: Active; Activity [6]: Active
Cc1n[nH]c2c1C(c1cc(Br)ccc1O)C1=C(COC1=O)N2 (racemic),0.25 µM,0.3 µM,
CC(=O)O[C@H]1C(=O)[C@@]2(C)[C@H]([C@H](OC(=O)c3ccccc3)[C@]3(O)C[C@H](OC(=O)[C@H](O)[C@@H](NC(=O)c4ccccc4)c4ccccc4)C(C)=C1C3(C)C)[C@]1(OC(C)=O)CO[C@@H]1C[C@@H]2O,,,inhibition [12]: inactive
O=C1OCC2=C1[C@H](c1cc(Br)cc(Br)c1)c1ccc3ccccc3c1N2,0.009 µM,0.009 µM,
